Experimental data reported in ChEMBL document CHEMBL2040727, “Substituted thiazoles VI. Synthesis and antitumor activity of new 2-acetamido- and 2 or 3-propanamido-thiazole analogs” (2012).

Tests used:
Type in all cases: functional
SNB-19 = experiment: Growth inhibition of human SNB19 cells at 10 uM after 48 hrs by coulter counter analysis; details: SNB-19, 48 h, read-out: GI
Summary of the method: (§1)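 Single-dose NCI 60-line panel screen of test compounds. Cells grown in RPMI 1640 with 10% FBS. Compounds dissolved in DMSO, then diluted in phosphate buffer saline (final DMSO below 1%). Wells run in duplicate at 6 × 10⁴ cells/ml. Controls held PBS and DMSO at matching dilutions. Incubation 48 h at 37 °C under humidified 5% CO2. Cells diluted tenfold in saline and counted by Coulter counter. Percent growth inhibition taken from mean-graph of treated-cell growth.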

MDA-MB-468 = experiment: Growth inhibition of human MDA-MB-468 cells at 10 uM after 48 hrs by coulter counter analysis; details: MDA-MB-468, 48 h, read-out: GI; summary of the method: as §1
KM12 = experiment: Growth inhibition of human KM12 cells at 10 uM after 48 hrs by coulter counter analysis; details: KM12, 48 h, read-out: GI; summary of the method: as §1
NCI-H460 = experiment: Growth inhibition of human NCI-H460 cells at 10 uM after 48 hrs by coulter counter analysis; details: NCI-H460, 48 h, read-out: GI; summary of the method: as §1
ACHN = experiment: Growth inhibition of human ACHN cells at 10 uM after 48 hrs by coulter counter analysis; details: read-out: GI; summary of the method: as §1
M14 = experiment: Growth inhibition of human M14 cells at 10 uM after 48 hrs by coulter counter analysis; details: M14, 48 h, read-out: GI; summary of the method: as §1
MOLT-4 = experiment: Growth inhibition of human MOLT4 cells at 10 uM after 48 hrs by coulter counter analysis; details: MOLT-4, 48 h, read-out: GI; summary of the method: as §1
CAKI-1 = experiment: Growth inhibition of human Caki1 cells at 10 uM after 48 hrs by coulter counter analysis; details: CAKI-1, 48 h, read-out: GI; summary of the method: as §1
HOP-92 = experiment: Growth inhibition of human HOP92 cells at 10 uM after 48 hrs by coulter counter analysis; details: HOP-92, 48 h, read-out: GI; summary of the method: as §1
HL-60(TB) = experiment: Growth inhibition of human HL-60(TB) cells at 10 uM after 48 hrs by coulter counter analysis; details: HL-60, 48 h, read-out: GI
Summary of the method: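 Cells grown in RPMI 1640 with 10% FBS. Compound was dissolved in DMSO and diluted in PBS (under 1% DMSO final), then added in duplicate wells to culture at 6 × 10⁴ cells/ml. PBS/DMSO vehicle controls were included. Incubated at 37 °C, humidified 5% CO₂, for 48 h. Cells were diluted 10-fold in saline and Coulter-counted. Single-dose NCI-60 screen, read as percent growth inhibition.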

NCI-H322M = experiment: Growth inhibition of human NCI-H322M cells at 10 uM after 48 hrs by coulter counter analysis; details: read-out: GI; summary of the method: as §1
SR = experiment: Growth inhibition of human SR cells at 10 uM after 48 hrs by coulter counter analysis; details: read-out: GI
Summary of the method: (§2)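 Single-dose screen in the NCI 60 cell line panel. Cells grown in RPMI 1640 with 10% FBS. Compounds dissolved in DMSO and diluted in phosphate buffered saline, final DMSO under 1%. Duplicate wells seeded from culture at 6 × 10⁴ cells/ml. Incubated 48 h at 37 °C, humidified, 5% CO2. Cells diluted tenfold in saline and Coulter-counted. Percent growth inhibition computed against PBS/DMSO controls.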

SF-539 = experiment: Growth inhibition of human SF539 cells at 10 uM after 48 hrs by coulter counter analysis; details: SF-539, 48 h, read-out: GI; summary of the method: as §1
T47D = experiment: Growth inhibition of human T47D cells at 10 uM after 48 hrs by coulter counter analysis; details: read-out: GI; summary of the method: as §2
COLO 205 = experiment: Growth inhibition of human COLO205 cells at 10 uM after 48 hrs by coulter counter analysis; details: COLO 205, 48 h, read-out: GI; summary of the method: as §1
NCI-H23 = experiment: Growth inhibition of human NCI-H23 cells at 10 uM after 48 hrs by coulter counter analysis; details: NCI-H23, 48 h, read-out: GI; summary of the method: as §1
LOX IMVI = experiment: Growth inhibition of human LOXIMVI cells at 10 uM after 48 hrs by coulter counter analysis; details: read-out: GI; summary of the method: as §1
EKVX = experiment: Growth inhibition of human EKVX cells at 10 uM after 48 hrs by coulter counter analysis; details: read-out: GI; summary of the method: as §1
Malme-3M = experiment: Growth inhibition of human MALME-3M cells at 10 uM after 48 hrs by coulter counter analysis; details: read-out: GI; summary of the method: as §1
786-0 = experiment: Growth inhibition of human 786-0 cells at 10 uM after 48 hrs by coulter counter analysis; details: 786-0, 48 h, read-out: GI; summary of the method: as §1
MDA-MB-435 = experiment: Growth inhibition of human MDA-MB-435 cells at 10 uM after 48 hrs by coulter counter analysis; details: MDA-MB-435, 48 h, read-out: GI; summary of the method: as §1
SN12C = experiment: Growth inhibition of human SN12C cells at 10 uM after 48 hrs by coulter counter analysis; details: read-out: GI; summary of the method: as §1
BT-549 = experiment: Growth inhibition of human BT549 cells at 10 uM after 48 hrs by coulter counter analysis; details: BT-549, 48 h, read-out: GI; summary of the method: as §1
SK-MEL-2 = experiment: Growth inhibition of human SK-MEL-2 cells at 10 uM after 48 hrs by coulter counter analysis; details: SK-MEL-2, 48 h, read-out: GI; summary of the method: as §1
IGROV-1 = experiment: Growth inhibition of human IGROV1 cells at 10 uM after 48 hrs by coulter counter analysis; details: IGROV-1, 48 h, read-out: GI; summary of the method: as §1
CCRF-CEM = experiment: Growth inhibition of human CCRF-CEM cells at 10 uM after 48 hrs by coulter counter analysis; details: read-out: GI; summary of the method: as §1
OVCAR-8 = experiment: Growth inhibition of human OVCAR8 cells at 10 uM after 48 hrs by coulter counter analysis; details: OVCAR-8, 48 h, read-out: GI; summary of the method: as §1
SK-MEL-28 = experiment: Growth inhibition of human SK-MEL-28 cells at 10 uM after 48 hrs by coulter counter analysis; details: SK-MEL-28, 48 h, read-out: GI; summary of the method: as §1
OVCAR-3 = experiment: Growth inhibition of human OVCAR3 cells at 10 uM after 48 hrs by coulter counter analysis; details: OVCAR-3, 48 h, read-out: GI; summary of the method: as §1
HCT-116 = experiment: Growth inhibition of human HCT116 cells at 10 uM after 48 hrs by coulter counter analysis; details: HCT-116, 48 h, read-out: GI; summary of the method: as §1
SNB-75 = experiment: Growth inhibition of human SNB75 cells at 10 uM after 48 hrs by coulter counter analysis; details: SNB-75, 48 h, read-out: GI; summary of the method: as §2
MCF7 = experiment: Growth inhibition of human MCF7 cells at 10 uM after 48 hrs by coulter counter analysis; details: MCF7, 48 h, read-out: GI; summary of the method: as §1
HCC 2998 = experiment: Growth inhibition of human HCC2998 cells at 10 uM after 48 hrs by coulter counter analysis; details: HCC 2998, 48 h, read-out: GI; summary of the method: as §1
PC-3 = experiment: Growth inhibition of human PC3 cells at 10 uM after 48 hrs by coulter counter analysis; details: PC-3, 48 h, read-out: GI; summary of the method: as §1

SMILES | inhibition of growth at 10 µM (SNB-19) | inhibition of growth at 10 µM (MDA-MB-468) | inhibition of growth at 10 µM (KM12) | inhibition of growth at 10 µM (NCI-H460) | inhibition of growth at 10 µM (ACHN) | inhibition of growth at 10 µM (M14) | inhibition of growth at 10 µM (MOLT-4) | inhibition of growth at 10 µM (CAKI-1) | inhibition of growth at 10 µM (HOP-92) | inhibition of growth at 10 µM (HL-60(TB)) | inhibition of growth at 10 µM (NCI-H322M) | inhibition of growth at 10 µM (SR) | inhibition of growth at 10 µM (SF-539) | inhibition of growth at 10 µM (T47D) | inhibition of growth at 10 µM (COLO 205) | inhibition of growth at 10 µM (NCI-H23) | inhibition of growth at 10 µM (LOX IMVI) | inhibition of growth at 10 µM (EKVX) | inhibition of growth at 10 µM (Malme-3M) | inhibition of growth at 10 µM (786-0) | further results
Cc1csc(NC(=O)C(C)N2CCN(c3ccccc3)CC2)n1 (stereo not drawn) | < 10% | < 10% | < 10% | < 10% | < 10% | < 10% | < 10% | < 10% | < 10% | < 10% | < 10% | < 10% | < 10% | < 10% | < 10% | < 10% | < 10% | < 10% | < 10% | < 10% | inhibition of growth at 10 µM (MDA-MB-435): < 10%; inhibition of growth at 10 µM (SN12C): < 10%; inhibition of growth at 10 µM (BT-549): < 10%; inhibition of growth at 10 µM (SK-MEL-2): < 10%; inhibition of growth at 10 µM (IGROV-1): < 10%; inhibition of growth at 10 µM (CCRF-CEM): < 10%; inhibition of growth at 10 µM (OVCAR-8): < 10%; inhibition of growth at 10 µM (SK-MEL-28): < 10%; inhibition of growth at 10 µM (OVCAR-3): < 10%; inhibition of growth at 10 µM (HCT-116): < 10%; inhibition of growth at 10 µM (SNB-75): 24%; inhibition of growth at 10 µM (MCF7): < 10%; inhibition of growth at 10 µM (HCC 2998): < 10%; inhibition of growth at 10 µM (PC-3): < 10%
CCOC(=O)c1sc(NC(=O)C(C)N(CC)CC)nc1C (stereo not drawn) | < 10% | < 10% | < 10% | < 10% | < 10% | < 10% | < 10% | 12% | < 10% | < 10% | < 10% | < 10% | < 10% | < 10% | < 10% | < 10% | < 10% | < 10% | < 10% | < 10% | inhibition of growth at 10 µM (MDA-MB-435): < 10%; inhibition of growth at 10 µM (SN12C): < 10%; inhibition of growth at 10 µM (BT-549): < 10%; inhibition of growth at 10 µM (SK-MEL-2): < 10%; inhibition of growth at 10 µM (IGROV-1): < 10%; inhibition of growth at 10 µM (CCRF-CEM): < 10%; inhibition of growth at 10 µM (OVCAR-8): < 10%; inhibition of growth at 10 µM (SK-MEL-28): < 10%; inhibition of growth at 10 µM (OVCAR-3): < 10%; inhibition of growth at 10 µM (HCT-116): < 10%; inhibition of growth at 10 µM (SNB-75): 16.4%; inhibition of growth at 10 µM (MCF7): < 10%; inhibition of growth at 10 µM (HCC 2998): < 10%; inhibition of growth at 10 µM (PC-3): < 10%
